# What was measured:
# Mu-type opioid receptor [1] = biological target: Mu-type opioid receptor (Homo sapiens, UniProt P35372); assay: Displacement of [3H]-DAMGO from human MOR receptor expressed in HEK293T cell membrane assessed as inhibition constant incubated for 60 mins by MicroBeta scintillation counting method; format: cell membranes
# How it was run: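 HEK293 cells stably expressing human MOR, grown in DMEM with 10% FBS and hygromycin B; membranes prepared from confluent cells. Binding buffer 50 mM Tris, 5 mM MgCl2, pH 7.4. Nonspecific binding with 10 μM naloxone. 60 min at RT, then GF/C filtration.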
# D(3) dopamine receptor [2] = biological target: T1, D(3) dopamine receptor (Homo sapiens, UniProt P35462); assay: Displacement of [3H]N-methylspiperone from human D3R receptor expressed in HEK293T cell membrane assessed as inhibition constant incubated for 60 mins by MicroBeta scintillation counting method; format: cell membranes
# T1 sequence (P35462 whole entry): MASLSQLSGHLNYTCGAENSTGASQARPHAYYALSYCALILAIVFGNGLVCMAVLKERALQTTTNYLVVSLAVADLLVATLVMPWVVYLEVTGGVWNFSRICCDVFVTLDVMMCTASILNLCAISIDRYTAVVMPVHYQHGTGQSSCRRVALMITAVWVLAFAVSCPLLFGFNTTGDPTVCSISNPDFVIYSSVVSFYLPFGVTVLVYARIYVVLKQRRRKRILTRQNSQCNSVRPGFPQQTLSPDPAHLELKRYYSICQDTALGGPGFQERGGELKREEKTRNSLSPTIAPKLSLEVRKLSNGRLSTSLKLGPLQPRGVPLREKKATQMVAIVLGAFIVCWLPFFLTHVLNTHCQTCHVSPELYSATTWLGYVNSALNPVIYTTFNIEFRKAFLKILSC
# D(2) dopamine receptor = D(2) dopamine receptor (Homo sapiens, UniProt P14416); assay: Displacement of [3H]N-methylspiperone from human D2L receptor expressed in HEK293T cell membrane assessed as inhibition constant incubated for 60 mins by MicroBeta scintillation counting method; format: cell membranes
# D(2) dopamine receptor, sequence (P14416 whole entry, the tested form may be a part): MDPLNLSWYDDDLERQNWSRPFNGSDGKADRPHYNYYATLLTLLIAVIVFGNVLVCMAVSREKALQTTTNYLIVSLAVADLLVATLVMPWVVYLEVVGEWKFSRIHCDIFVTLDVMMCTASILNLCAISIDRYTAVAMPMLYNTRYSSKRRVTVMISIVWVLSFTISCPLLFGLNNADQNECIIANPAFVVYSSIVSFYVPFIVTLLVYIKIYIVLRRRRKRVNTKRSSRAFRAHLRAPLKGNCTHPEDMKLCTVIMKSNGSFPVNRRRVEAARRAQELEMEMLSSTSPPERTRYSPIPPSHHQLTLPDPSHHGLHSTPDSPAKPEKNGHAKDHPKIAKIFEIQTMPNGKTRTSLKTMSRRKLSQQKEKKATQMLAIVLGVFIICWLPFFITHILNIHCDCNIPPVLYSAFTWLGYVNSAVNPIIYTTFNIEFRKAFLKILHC
# [3] = biological target: Mu-type opioid receptor (Mus musculus) (UniProt P42866); assay: Partial agonist activity at Rluc8 fused mouse MOR transfected in HEK293T cells assessed as Nb33 recruitment at 10 uM using coelenterazine as substrate incubated for 40 mins by BRET assay relative to control; format: functional, cell-based
# Mu-type opioid receptor (Mus musculus), sequence (P42866 whole entry, the tested form may be a part): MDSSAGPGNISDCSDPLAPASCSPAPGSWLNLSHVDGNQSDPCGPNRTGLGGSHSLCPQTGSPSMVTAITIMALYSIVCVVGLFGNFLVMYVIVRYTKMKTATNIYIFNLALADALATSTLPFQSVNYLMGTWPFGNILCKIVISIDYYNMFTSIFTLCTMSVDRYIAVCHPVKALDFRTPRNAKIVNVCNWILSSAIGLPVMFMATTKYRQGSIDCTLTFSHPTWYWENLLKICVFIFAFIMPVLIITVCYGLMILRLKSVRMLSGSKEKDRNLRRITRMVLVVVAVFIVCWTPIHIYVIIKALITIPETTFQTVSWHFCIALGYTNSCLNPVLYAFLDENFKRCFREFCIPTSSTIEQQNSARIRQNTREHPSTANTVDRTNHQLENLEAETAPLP
# How it was run: (§1)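 HEK293T cells transiently transfected with BRET sensors (DNA:PEI 1:6), plated into poly-D-lysine plates and assayed 48 h post-transfection. Cells washed and held in D-PBS 30 min at 37 °C. Coelenterazine h 5 μM final; ligands 10 μM to 0.01 nM. At least three independent experiments in duplicate.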
# D(3) dopamine receptor [4] = biological target: T1, D(3) dopamine receptor; assay: (§2) Partial agonist activity at SNAP-tagged human D3R receptor transfected in HEK293T cells coexpressing wild type Galpha-oA, venus-tagged Gbeta-1 (156 to 239 residues), venus-tagged Ggamma2 (1 to 155 residues) and Rluc8 fused masGRK3ct assessed as Galpha-oA activation using coelenterazine as substrate incubated for 40 mins by BRET based GPA assay; format: functional, cell-based
# Mu-type opioid receptor [5] = biological target: T2, Mu-type opioid receptor (Mus musculus, UniProt P42866); assay: Partial agonist activity at Rluc8 fused mouse MOR transfected in HEK293T cells coexpressing wild type GRK2 assessed as arrestin-3 recruitment using coelenterazine as substrate incubated for 40 mins by BRET assay; format: functional, cell-based; how it was run: as §1
# T2 sequence (P42866 whole entry, the tested form may be a part): as above
# [6] = biological target: Mu-type opioid receptor (Mus musculus) (UniProt P42866); assay: Partial agonist activity at Rluc8 fused mouse MOR transfected in HEK293T cells coexpressing wild type GRK2 assessed as arrestin-3 recruitment at 10 uM using coelenterazine as substrate incubated for 40 mins by BRET assay relative to control; format: functional, cell-based
# How it was run: (§3)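 HEK293T cells transiently transfected with BRET sensors (DNA:PEI 1:6), plated into poly-D-lysine plates and assayed 48 h post-transfection. Cells washed and held in D-PBS 30 min at 37 °C. Coelenterazine h 5 μM final; ligands 10 μM to 0.01 nM. […] At least three independent experiments in duplicate.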
# Mu-type opioid receptor [7] = biological target: T2, Mu-type opioid receptor; assay: as §2, with “mouse MOR” for “human D3R receptor”, “Galpha-i2,” for “Galpha-oA,”, “Galpha-i2” for “Galpha-oA”; format: functional, cell-based; how it was run: as §1
# [8] = biological target: Mu-type opioid receptor (Mus musculus) (UniProt P42866); assay: as §2, with “mouse MOR” for “human D3R receptor”, “Galpha-i2,” for “Galpha-oA,”, “Galpha-i2” for “Galpha-oA”, “activation at 10 uM” for “activation”, “assay relative to control” for “assay”; format: functional, cell-based; how it was run: as §1
# Mu-type opioid receptor [9] = biological target: T2, Mu-type opioid receptor; assay: Partial agonist activity at Rluc8 fused mouse MOR transfected in HEK293T cells assessed as Nb33 recruitment using coelenterazine as substrate incubated for 40 mins by BRET assay; format: functional, cell-based; how it was run: as §1
# Mu-type opioid receptor [10] = biological target: T2, Mu-type opioid receptor; assay: Agonist activity at Rluc8 fused mouse MOR transfected in HEK293T cells assessed as Nb33 recruitment using coelenterazine as substrate incubated for 40 mins by BRET assay; format: functional, cell-based; how it was run: as §1
# Mu-type opioid receptor [11] = biological target: T2, Mu-type opioid receptor; assay: as §2, with “Agonist” for “Partial agonist”, “mouse MOR” for “human D3R receptor”, “Galpha-i2,” for “Galpha-oA,”, “Galpha-i2” for “Galpha-oA”; format: functional, cell-based; conditions: read-out: EC50; how it was run: as §1
# Mu-type opioid receptor [12] = biological target: T2, Mu-type opioid receptor; assay: Agonist activity at Rluc8 fused mouse MOR transfected in HEK293T cells coexpressing wild type GRK2 assessed as arrestin-3 recruitment using coelenterazine as substrate incubated for 40 mins by BRET assay; format: functional, cell-based; how it was run: as §1
# [13] = biological target: Mu-type opioid receptor (Mus musculus) (UniProt P42866); assay: Agonist activity at Rluc8 fused mouse MOR transfected in HEK293T cells coexpressing wild type GRK2 assessed as arrestin-3 recruitment at 10 uM using coelenterazine as substrate incubated for 40 mins by BRET assay relative to control; format: functional, cell-based; conditions: filed as agonist; how it was run: as §3
# [14] = biological target: Mu-type opioid receptor (Mus musculus) (UniProt P42866); assay: Agonist activity at Rluc8 fused mouse MOR transfected in HEK293T cells assessed as Nb33 recruitment at 10 uM using coelenterazine as substrate incubated for 40 mins by BRET assay relative to control; format: functional, cell-based; conditions: filed as agonist; how it was run: as §3
# Mu-type opioid receptor (Homo sapiens, UniProt P35372), sequence (P35372 whole entry): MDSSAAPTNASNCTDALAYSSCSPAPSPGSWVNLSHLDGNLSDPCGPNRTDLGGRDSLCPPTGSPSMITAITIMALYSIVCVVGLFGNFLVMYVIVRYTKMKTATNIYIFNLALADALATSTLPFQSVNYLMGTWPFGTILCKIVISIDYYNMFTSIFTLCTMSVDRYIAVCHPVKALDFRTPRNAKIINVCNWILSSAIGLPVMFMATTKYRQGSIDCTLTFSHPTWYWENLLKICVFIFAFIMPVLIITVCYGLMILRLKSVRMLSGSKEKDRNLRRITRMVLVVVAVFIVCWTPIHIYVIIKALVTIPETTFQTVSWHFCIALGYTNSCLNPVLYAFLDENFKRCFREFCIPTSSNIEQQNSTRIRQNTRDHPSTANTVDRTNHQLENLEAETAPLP
structure (smiles),measurement,setting,value
CN(C)C(=O)C(CCN1C[C@H](O)C[C@H]1CN1CCN(c2cccc(C(F)(F)F)n2)CC1)(c1ccccc1)c1ccccc1,Ki,Mu-type opioid receptor [1],782 nM
same,Ki,D(3) dopamine receptor [2],2700 nM
same,Ki,D(2) dopamine receptor,4660 nM
CN(C)C(=O)C(CCN1CCC(CCN2CCN(c3cccc(Cl)c3Cl)CC2)C1)(c1ccccc1)c1ccccc1 (configuration not stated),Emax,[3],14.6%
same,EC50,D(3) dopamine receptor [4],41.7 nM
same,EC50,Mu-type opioid receptor [5],470 nM
same,Emax,[6],10.5%
same,EC50,Mu-type opioid receptor [7],158 nM
same,Emax,[8]; filed as partial agonist,85.4%
same,Ki,Mu-type opioid receptor [1],23.5 nM
same,Ki,D(3) dopamine receptor [2],20.2 nM
same,Ki,D(2) dopamine receptor,117 nM
same,EC50,Mu-type opioid receptor [9],658 nM
CCc1cc(Cl)c(OC)c(N2CCN(Cc3cn(CCC(C(=O)N(C)C)(c4ccccc4)c4ccccc4)nn3)CC2)c1,Ki,Mu-type opioid receptor [1],2380 nM
CN(C)C(=O)C(CCN[C@@H]1C[C@H]1c1ccc(F)cc1)(c1ccccc1)c1ccccc1 (relative stereo),Ki,Mu-type opioid receptor [1],47 nM
CCC1(CC)CC(OCCCN2CCN(c3cccc(Cl)c3Cl)CC2)(c2ccccn2)CCO1 (configuration not stated),Ki,Mu-type opioid receptor [1],2270 nM
same,Ki,D(3) dopamine receptor [2],21.7 nM
same,Ki,D(2) dopamine receptor,122 nM
CN(C)C(=O)C(CCN1C[C@H](F)C[C@H]1C(=O)NCCCCN1CCN(c2cccc(C(F)(F)F)n2)CC1)(c1ccccc1)c1ccccc1,EC50,Mu-type opioid receptor [7],1160 nM
same,Ki,Mu-type opioid receptor [1],192 nM
same,EC50,Mu-type opioid receptor [9],5750 nM
FC(F)(F)c1cccc(N2CCN(CCC3(c4ccccn4)CCOC4(CCCC4)C3)CC2)n1 (configuration not stated),Ki,Mu-type opioid receptor [1],166 nM
same,Ki,D(3) dopamine receptor [2],734 nM
same,Ki,D(2) dopamine receptor,5430 nM
COc1ccsc1CNCC[C@@]1(c2ccccn2)CCOC2(CCCC2)C1 [OLICERIDINE],Emax,[3],31.4%
same,Emax,[6],49.1%
same,Emax,[8],93.2%
same,Ki,D(3) dopamine receptor [2],6860 nM
same,Ki,D(2) dopamine receptor,83200 nM
Clc1cccc(N2CCN(CCC3(c4ccccn4)CCOCC3)CC2)c1Cl,EC50,Mu-type opioid receptor [10],1590 nM
same,EC50,Mu-type opioid receptor [11],848 nM
same,EC50,Mu-type opioid receptor [12],6480 nM
same,Ki,Mu-type opioid receptor [1],691 nM
COc1ccccc1[C@@H]1C[C@H]1NCCC(C(=O)N(C)C)(c1ccccc1)c1ccccc1 (relative stereo),Ki,Mu-type opioid receptor [1],55.2 nM
C[C@@H](NC(=O)[C@@H](N)Cc1ccc(O)cc1)C(=O)NCC(=O)N(C)[C@@H](Cc1ccccc1)C(=O)NCCO,Emax,[13],98.7%
same,Emax,[14],98.5%
COc1ccc([C@@H]2C[C@H]2NCCC(C(=O)N(C)C)(c2ccccc2)c2ccccc2)cc1 (relative stereo),Ki,Mu-type opioid receptor [1],81.8 nM
CCCN(CCC(C(=O)N(C)C)(c1ccccc1)c1ccccc1)[C@@H]1C[C@H]1c1ccc(Cl)cc1 (relative stereo),Ki,Mu-type opioid receptor [1],31.2 nM
FC(F)(F)c1cccc(N2CCN(CCC3(c4ccccn4)CCOCC3)CC2)n1,Ki,Mu-type opioid receptor [1],1670 nM
Clc1ccc([C@@H]2C[C@H]2NCCC2(c3ccccn3)CCOCC2)cc1 (relative stereo),Ki,Mu-type opioid receptor [1],1580 nM
CCC1(CC)CC(OCCCNCc2cccc(C(F)(F)F)n2)(c2ccccn2)CCO1 (configuration not stated),Ki,Mu-type opioid receptor [1],2520 nM
same,Ki,D(3) dopamine receptor [2],2700 nM
CN(C)C(=O)C(CCN1C[C@H](O)C[C@H]1C(=O)NCCCCN1CCN(c2cccc(Cl)c2Cl)CC1)(c1ccccc1)c1ccccc1,EC50,Mu-type opioid receptor [7],1810 nM
same,Ki,Mu-type opioid receptor [1],564 nM
CC1CCC(CN2CCN(c3cccc(Cl)c3Cl)CC2)CN1CCC(C(=O)N(C)C)(c1ccccc1)c1ccccc1 (configuration not stated),Ki,Mu-type opioid receptor [1],867 nM
same,Ki,D(3) dopamine receptor [2],309 nM
same,Ki,D(2) dopamine receptor,146 nM
